# Test results from ChEMBL document CHEMBL4689842, “EUbOPEN Chemogenomics Library wave 1” (2021).
# Tested on: Fibroblast
# Test: Multiplex assay against human fibroblast
# Assay type: toxicity, cell-based
# Outline: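 On a CQ1 microscope at 37°C and 5% CO2, live cells were imaged after compound addition. They had been stained at seeding with Hoechst33342, BioTracker Green Microtubule Cytoskeleton Dye, MitoTracker Red and Annexin V Alexa Fluor 680. CellPathfinder machine-learning gating assigned cells to Hoechst high-intensity objects or normal cells, normal cells to healthy, pyknosed or fragmented nuclei, and pyknosed cells to mitotic or apoptotic. Tubulin, mitochondrial-mass and membrane-permeability phenotypes are per cents of healthy-nucleus cells.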
# [1] = 12 h, 1 µM, compound concentration 1 uM, replicate 1
# [2] = 12 h, 1 µM, compound concentration 1 uM, replicate 2
# [3] = 12 h, 10 µM, compound concentration 10 uM, replicate 1
# [4] = 12 h, 10 µM, compound concentration 10 uM, replicate 2
# [5] = 24 h, 1 µM, compound concentration 1 uM, replicate 1
# [6] = 24 h, 1 µM, compound concentration 1 uM, replicate 2
# [7] = 24 h, 10 µM, compound concentration 10 uM, replicate 1
# [8] = 24 h, 10 µM, compound concentration 10 uM, replicate 2
# [9] = 48 h, 1 µM, compound concentration 1 uM, replicate 1
# [10] = 48 h, 1 µM, compound concentration 1 uM, replicate 2
# [11] = 48 h, 10 µM, compound concentration 10 uM, replicate 1
# [12] = 48 h, 10 µM, compound concentration 10 uM, replicate 2
structure (smiles),measurement,setting,value
CC(C)[C@H](CO)Nc1nc(Nc2cccc(Cl)c2)c2ncn(C(C)C)c2n1 [PURVALANOLA],Population Apoptotic (%),[1],65%
same,Population Fragmented Nuclei (%),[1],30%
same,Population Healthy Nuclei (%),[1],39%
same,Population Hoechst High Intensity Objects (%),[1],17%
same,Population Membrane Permeable-Phenotype (%),[1],20%
same,Population Mitochondria Different-Phenotype (%),[1],7%
same,Population Mitotic Cells (%),[1],35%
same,Population Normal (%),[1],82%
same,Population Pyknosed Nuclei (%),[1],30%
same,Population Tubulin-Different-Phenotype (%),[1],48%
same,Total Cell Count,[1],241
same,Population Apoptotic (%),[2],50%
same,Population Fragmented Nuclei (%),[2],8%
same,Population Healthy Nuclei (%),[2],88%
same,Population Hoechst High Intensity Objects (%),[2],10%
same,Population Membrane Permeable-Phenotype (%),[2],7%
same,Population Mitochondria Different-Phenotype (%),[2],21%
same,Population Mitotic Cells (%),[2],50%
same,Population Normal (%),[2],89%
same,Population Pyknosed Nuclei (%),[2],3%
same,Population Tubulin-Different-Phenotype (%),[2],15%
same,Total Cell Count,[2],111
same,Population Apoptotic (%),[3],65%
same,Population Fragmented Nuclei (%),[3],24%
same,Population Healthy Nuclei (%),[3],38%
same,Population Hoechst High Intensity Objects (%),[3],17%
same,Population Membrane Permeable-Phenotype (%),[3],10%
same,Population Mitochondria Different-Phenotype (%),[3],54%
same,Population Mitotic Cells (%),[3],34%
same,Population Normal (%),[3],82%
same,Population Pyknosed Nuclei (%),[3],36%
same,Population Tubulin-Different-Phenotype (%),[3],95%
same,Total Cell Count,[3],143
same,Population Apoptotic (%),[4],83%
same,Population Fragmented Nuclei (%),[4],13%
same,Population Healthy Nuclei (%),[4],79%
same,Population Hoechst High Intensity Objects (%),[4],7%
same,Population Membrane Permeable-Phenotype (%),[4],23%
same,Population Mitochondria Different-Phenotype (%),[4],95%
same,Population Mitotic Cells (%),[4],16%
same,Population Normal (%),[4],92%
same,Population Pyknosed Nuclei (%),[4],6%
same,Population Tubulin-Different-Phenotype (%),[4],98%
same,Total Cell Count,[4],66
same,Population Apoptotic (%),[5],48%
same,Population Fragmented Nuclei (%),[5],32%
same,Population Healthy Nuclei (%),[5],49%
same,Population Hoechst High Intensity Objects (%),[5],18%
same,Population Membrane Permeable-Phenotype (%),[5],24%
same,Population Mitochondria Different-Phenotype (%),[5],7%
same,Population Mitotic Cells (%),[5],51%
same,Population Normal (%),[5],81%
same,Population Pyknosed Nuclei (%),[5],18%
same,Population Tubulin-Different-Phenotype (%),[5],60%
same,Total Cell Count,[5],248
same,Population Apoptotic (%),[6],60%
same,Population Fragmented Nuclei (%),[6],8%
same,Population Healthy Nuclei (%),[6],83%
same,Population Hoechst High Intensity Objects (%),[6],6%
same,Population Membrane Permeable-Phenotype (%),[6],5%
same,Population Mitochondria Different-Phenotype (%),[6],23%
same,Population Mitotic Cells (%),[6],40%
same,Population Normal (%),[6],93%
same,Population Pyknosed Nuclei (%),[6],8%
same,Population Tubulin-Different-Phenotype (%),[6],9%
same,Total Cell Count,[6],157
same,Population Apoptotic (%),[7],72%
same,Population Fragmented Nuclei (%),[7],26%
same,Population Healthy Nuclei (%),[7],47%
same,Population Hoechst High Intensity Objects (%),[7],20%
same,Population Membrane Permeable-Phenotype (%),[7],16%
same,Population Mitochondria Different-Phenotype (%),[7],63%
same,Population Mitotic Cells (%),[7],27%
same,Population Normal (%),[7],79%
same,Population Pyknosed Nuclei (%),[7],25%
same,Population Tubulin-Different-Phenotype (%),[7],94%
same,Total Cell Count,[7],145
same,Population Apoptotic (%),[8],80%
same,Population Fragmented Nuclei (%),[8],16%
same,Population Healthy Nuclei (%),[8],65%
same,Population Hoechst High Intensity Objects (%),[8],8%
same,Population Membrane Permeable-Phenotype (%),[8],50%
same,Population Mitochondria Different-Phenotype (%),[8],100%
same,Population Mitotic Cells (%),[8],20%
same,Population Normal (%),[8],91%
same,Population Pyknosed Nuclei (%),[8],17%
same,Population Tubulin-Different-Phenotype (%),[8],100%
same,Total Cell Count,[8],66
same,Population Apoptotic (%),[9],60%
same,Population Fragmented Nuclei (%),[9],39%
same,Population Healthy Nuclei (%),[9],51%
same,Population Hoechst High Intensity Objects (%),[9],19%
same,Population Membrane Permeable-Phenotype (%),[9],23%
same,Population Mitochondria Different-Phenotype (%),[9],4%
same,Population Mitotic Cells (%),[9],40%
same,Population Normal (%),[9],80%
same,Population Pyknosed Nuclei (%),[9],9%
same,Population Tubulin-Different-Phenotype (%),[9],49%
same,Total Cell Count,[9],203
same,Population Apoptotic (%),[10],50%
same,Population Fragmented Nuclei (%),[10],23%
same,Population Healthy Nuclei (%),[10],73%
same,Population Hoechst High Intensity Objects (%),[10],8%
same,Population Membrane Permeable-Phenotype (%),[10],16%
same,Population Mitochondria Different-Phenotype (%),[10],0%
same,Population Mitotic Cells (%),[10],50%
same,Population Normal (%),[10],91%
same,Population Pyknosed Nuclei (%),[10],2%
same,Population Tubulin-Different-Phenotype (%),[10],34%
same,Total Cell Count,[10],74
same,Population Apoptotic (%),[11],85%
same,Population Fragmented Nuclei (%),[11],32%
same,Population Healthy Nuclei (%),[11],49%
same,Population Hoechst High Intensity Objects (%),[11],17%
same,Population Membrane Permeable-Phenotype (%),[11],11%
same,Population Mitochondria Different-Phenotype (%),[11],79%
same,Population Mitotic Cells (%),[11],15%
same,Population Normal (%),[11],82%
same,Population Pyknosed Nuclei (%),[11],18%
same,Population Tubulin-Different-Phenotype (%),[11],92%
same,Total Cell Count,[11],131
same,Population Apoptotic (%),[12],50%
same,Population Fragmented Nuclei (%),[12],37%
same,Population Healthy Nuclei (%),[12],60%
same,Population Hoechst High Intensity Objects (%),[12],18%
same,Population Membrane Permeable-Phenotype (%),[12],7%
same,Population Mitochondria Different-Phenotype (%),[12],59%
same,Population Mitotic Cells (%),[12],50%
same,Population Normal (%),[12],81%
same,Population Pyknosed Nuclei (%),[12],2%
same,Population Tubulin-Different-Phenotype (%),[12],96%
same,Total Cell Count,[12],117
